Experimental data as given in ChEMBL document CHEMBL1122696, “Synthesis and antiviral/antitumor activities of certain pyrazolo[3,4-d]pyrimidine-4(5H)-selone nucleosides and related compounds” (J Med Chem, 1984).
Calls of active or inactive are those of the source. The calls are words filed in the database; no cut-off is given here.

Assays:
Vaccinia virus = experiment: In vitro antiviral activity against Vaccinia virus; format: functional; conditions: Orthopoxvirus vaccinia; read-out: ED50 (the source's name)
Human respirovirus 3 = experiment: In vitro antiviral activity against parainfluenza type (para 3) virus; format: functional; conditions: read-out: ED50 (the source's name)
[1] = Toxic level of the compound; format: ADME
How it was run: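 HeLa and Vero cells grown overnight to near confluency, then exposed to compound at 100 or 1000 μg/mL for 24-72 h in quadruplicate wells. Cells trypsinized, serially diluted and replated, then grown 3-5 days drug-free. Crystal violet-stained colonies counted. Survival expressed as relative plating efficiency versus untreated controls.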

Measles morbillivirus = experiment: In vitro antiviral activity against measles virus; format: functional; conditions: read-out: ED50 (the source's name)
P388 [2] = experiment: In vitro antitumor activity against P388 leukemia cells; format: functional; conditions: Mus musculus, read-out: ID50 (the source's name)
How it was run: (§1)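 L1210 or P388 cells kept in RPMI-1640 with 10% heat-inactivated fetal calf serum, seeded at 5×10^4 cells/mL in tubes. Grown with compound at 4-5 log doses for 48 h at 37 °C. Growth read by Coulter cell count as % of untreated control tubes. ID50 = dose giving 50% growth inhibition.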

Human alphaherpesvirus 2 = experiment: In vitro antiviral activity against Herpes simplex type 2 virus; format: functional; conditions: read-out: ED50 (the source's name)
L1210 [3] = experiment: In vitro antitumor activity against L1210 leukemia cells; format: functional; conditions: Mus musculus, read-out: ID50 (the source's name); how it was run: as §1
L1210 [4] = experiment: In vitro antitumor activity against L1210 leukemia cells; b = Inactive at 10e-4 M; format: functional, cell-based; conditions: Mus musculus
How it was run: (§2)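 L1210 and P388 cells kept in RPMI-1640 with 10% heat-inactivated fetal calf serum. Seeded in tubes at 5×10^4 cells/mL and grown 48 h at 37 °C with compound at 4-5 log doses. Growth counted by Coulter counter and expressed as % of untreated control tubes. ID50 is the dose giving 50% growth inhibition.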

P388 [5] = experiment: In vitro antitumor activity against P388 leukemia cells; b = Inactive at 10e-4 M; format: functional, cell-based; conditions: Mus musculus; how it was run: as §2
[6] = Toxic level of the compound; None; format: ADME

Q: With `Cc1nc([SeH])c2cnn(C3O[C@H](CO)[C@@H](O)[C@H]3O)c2n1` (stereo partly drawn) as the molecule, how does the EC50 (Vaccinia virus) read?
A: The EC50 was 16 µM.

Q: And the EC50 (Human respirovirus 3)?
A: The EC50 was 13 µM.

Q: What about the Toxic level [1] of the same molecule?
A: Its Toxic level is 500 µM.

Q: And the EC50 (Measles morbillivirus)?
A: Its EC50 is 1.3 µM.

Q: And the IC50 (P388 [2])?
A: The IC50 was 3.1 µM.

Q: And the EC50 (Human alphaherpesvirus 2)?
A: Its EC50 is 5 µM.

Q: What about the IC50 (L1210 [3]) of the same molecule?
A: The IC50 was 3.1 µM.

Q: Which EC50 (Vaccinia virus) does the source give for `OC[C@H]1OC(n2ncc3c([SeH])ncnc32)[C@H](O)[C@@H]1O` (stereo partly drawn) here?
A: The EC50 was 9.6 µM.

Q: What about the EC50 (Human respirovirus 3) of the same molecule?
A: The EC50 was > 5000 µM.

Q: What about the Toxic level [1] of the same molecule?
A: Its Toxic level is 160 µM.

Q: And the EC50 (Measles morbillivirus)?
A: Its EC50 is 1.2 µM.

Q: And the IC50 (P388 [2])?
A: The IC50 was 2.7 µM.

Q: What about the EC50 (Human alphaherpesvirus 2) of the same molecule?
A: The EC50 was 5 µM.

Q: And the IC50 (L1210 [3])?
A: Its IC50 is 2.5 µM.

Q: With `Cc1nc(N)c2cnn(C3O[C@H](CO)[C@@H](O)[C@H]3O)c2n1` (stereo partly drawn) as the molecule, how does the EC50 (Vaccinia virus) read?
A: Its EC50 is 5000 µM.

Q: And the EC50 (Human respirovirus 3)?
A: Its EC50 is > 5000 µM.

Q: What about the EC50 (Measles morbillivirus) of the same molecule?
A: The EC50 was 12 µM.

Q: And the ID50 (L1210 [4])?
A: Its ID50 is “Inactive at 10^-4M”.

Q: What about the ID50 (P388 [5]) of the same molecule?
A: Its ID50 is “Inactive at 10^-4M”.

Q: What about the Toxic level [6] of the same molecule?
A: The Toxic level was “Not Active”.

Q: What about the EC50 (Human alphaherpesvirus 2) of the same molecule?
A: The EC50 was 35 µM.

Q: Which results are given for `Cc1nc(S)c2cnn(C3O[C@H](CO)[C@@H](O)[C@H]3O)c2n1` (stereo partly drawn)?
A: EC50 (Vaccinia virus): 1200 µM; EC50 (Human respirovirus 3): > 5000 µM; Toxic level [1]: 5000 µM; EC50 (Measles morbillivirus): 0.0014 µM; ID50 (L1210 [4]): Inactive at 10^-4M; ID50 (P388 [5]): Inactive at 10^-4M; EC50 (Human alphaherpesvirus 2): 320 µM

Q: With `OC[C@H]1OC(n2ncc3c(S)ncnc32)[C@H](O)[C@@H]1O` (stereo partly drawn) as the molecule, how does the EC50 (Human respirovirus 3) read?
A: The EC50 was > 5000 µM.

Q: What about the EC50 (Measles morbillivirus) of the same molecule?
A: The EC50 was 12 µM.

Q: And the ID50 (L1210 [4])?
A: The ID50 was “Inactive at 10^-4M”.

Q: What about the ID50 (P388 [5]) of the same molecule?
A: The ID50 was “Inactive at 10^-4M”.

Q: And the Toxic level [6]?
A: The Toxic level was “Not Active”.

Q: What about the EC50 (Human alphaherpesvirus 2) of the same molecule?
A: Its EC50 is 160 µM.

Q: Which results are given for `OC[C@H]1OC(n2nc(Br)c3c([SeH])ncnc32)[C@H](O)[C@@H]1O` (stereo partly drawn)?
A: EC50 (Vaccinia virus): 5 µM; EC50 (Human respirovirus 3): > 5000 µM; Toxic level [1]: 50 µM; EC50 (Measles morbillivirus): 1.3 µM; IC50 (P388 [2]): 2.3 µM; EC50 (Human alphaherpesvirus 2): 9 µM; IC50 (L1210 [3]): 2.7 µM

Q: For `Cc1nc2c(cnn2C2O[C@H](CO)[C@@H](O)[C@H]2O)c(=O)[nH]1` (stereo partly drawn), which EC50 (Vaccinia virus) is on record?
A: Its EC50 is 1600 µM.

Q: What about the EC50 (Human respirovirus 3) of the same molecule?
A: The EC50 was > 5000 µM.

Q: What about the Toxic level [1] of the same molecule?
A: The Toxic level was 5000 µM.

Q: What about the EC50 (Measles morbillivirus) of the same molecule?
A: Its EC50 is 12 µM.

Q: And the ID50 (L1210 [4])?
A: Its ID50 is “Inactive at 10^-4M”.

Q: And the ID50 (P388 [5])?
A: The ID50 was “Inactive at 10^-4M”.

Q: And the EC50 (Human alphaherpesvirus 2)?
A: The EC50 was 50 µM.
